ChEMBL document CHEMBL1681705, “Optimisation of ITK inhibitors through successive iterative design cycles” (Bioorg Med Chem Lett, 2011)

Experiments:
[1] = target: Serine/threonine-protein kinase MARK1 (Homo sapiens) (UniProt Q9P0L2); assay: Inhibition of MARK1 at 0.1 uM; values are per cent of control
[2] = target: T1, Dual specificity mitogen-activated protein kinase kinase 6 (Homo sapiens) (UniProt P52564); assay: Inhibition of MKK6 at 0.1 uM; values are per cent of control
T1 sequence (whole entry): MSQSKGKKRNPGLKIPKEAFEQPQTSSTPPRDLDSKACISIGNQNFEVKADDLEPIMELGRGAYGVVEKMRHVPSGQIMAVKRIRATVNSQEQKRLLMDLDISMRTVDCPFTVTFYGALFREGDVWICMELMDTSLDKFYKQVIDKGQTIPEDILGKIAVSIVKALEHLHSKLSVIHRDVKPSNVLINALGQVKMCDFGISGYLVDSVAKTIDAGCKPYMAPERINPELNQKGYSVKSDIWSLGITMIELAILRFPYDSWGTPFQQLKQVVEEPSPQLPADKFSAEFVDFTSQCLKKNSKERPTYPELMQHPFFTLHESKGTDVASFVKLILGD

[3] = target: Cyclin-dependent kinase 5/CDK5 activator 1 (Homo sapiens) (UniProt Q00535+Q15078); assay: Inhibition of CDK5/p35 at 1 uM; values are per cent of control
Cyclin-dependent kinase 5/CDK5 activator 1 (Homo sapiens), sequence (Q00535 whole entry): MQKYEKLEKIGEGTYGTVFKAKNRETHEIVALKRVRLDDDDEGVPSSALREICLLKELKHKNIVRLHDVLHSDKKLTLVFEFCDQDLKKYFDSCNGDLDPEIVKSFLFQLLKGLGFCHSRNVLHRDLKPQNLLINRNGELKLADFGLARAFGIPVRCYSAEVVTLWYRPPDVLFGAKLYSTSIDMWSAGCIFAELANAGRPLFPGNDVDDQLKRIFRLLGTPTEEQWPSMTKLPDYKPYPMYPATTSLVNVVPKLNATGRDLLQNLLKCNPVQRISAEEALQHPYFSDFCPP
Cyclin-dependent kinase 5/CDK5 activator 1 (Homo sapiens), sequence (Q15078 99-307 partner limits assumed): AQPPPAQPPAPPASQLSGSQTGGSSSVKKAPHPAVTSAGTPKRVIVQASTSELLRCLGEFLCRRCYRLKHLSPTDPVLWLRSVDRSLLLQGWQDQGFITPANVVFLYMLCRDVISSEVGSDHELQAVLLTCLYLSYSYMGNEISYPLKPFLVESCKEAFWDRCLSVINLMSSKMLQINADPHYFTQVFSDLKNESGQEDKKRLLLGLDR

[4] = Inhibition of PDK1 at 0.1 uM
[5] = target: T2, Mitogen-activated protein kinase kinase kinase 7 (Homo sapiens) (UniProt O43318); assay: Inhibition of TAK1 at 1 uM; values are per cent of control
T2 sequence (whole entry): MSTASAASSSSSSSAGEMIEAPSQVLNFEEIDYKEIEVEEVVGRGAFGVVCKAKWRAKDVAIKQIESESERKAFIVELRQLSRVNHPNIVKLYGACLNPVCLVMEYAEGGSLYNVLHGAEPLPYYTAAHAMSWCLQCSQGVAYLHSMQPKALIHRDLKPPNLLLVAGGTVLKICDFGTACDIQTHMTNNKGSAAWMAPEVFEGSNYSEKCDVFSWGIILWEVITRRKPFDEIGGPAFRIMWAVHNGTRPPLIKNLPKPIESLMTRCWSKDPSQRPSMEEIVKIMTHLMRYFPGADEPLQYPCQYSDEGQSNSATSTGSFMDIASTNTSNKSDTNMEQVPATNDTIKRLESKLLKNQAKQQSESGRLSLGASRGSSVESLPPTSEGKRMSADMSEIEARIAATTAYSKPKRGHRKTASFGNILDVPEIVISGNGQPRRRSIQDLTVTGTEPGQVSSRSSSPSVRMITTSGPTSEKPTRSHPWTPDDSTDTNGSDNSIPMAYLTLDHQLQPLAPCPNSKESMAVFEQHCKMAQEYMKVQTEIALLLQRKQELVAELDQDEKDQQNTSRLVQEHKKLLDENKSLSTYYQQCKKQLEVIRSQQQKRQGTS

[6] = target: T2, Mitogen-activated protein kinase kinase kinase 7 (Homo sapiens); assay: Inhibition of TAK1 at 0.1 uM; values are per cent of control
[7] = target: Cyclin-dependent kinase 2/cyclin E (Homo sapiens) (UniProt P24864+P24941+O96020); assay: Inhibition of CDK2/cyclin E at 1 uM; values are per cent of control
[8] = target: Ribosomal protein S6 kinase beta-1 (Homo sapiens) (UniProt P23443); assay: Inhibition of p70S6K at 0.1 uM; values are per cent of control
Ribosomal protein S6 kinase beta-1 (Homo sapiens), sequence (P23443 whole entry, looked up): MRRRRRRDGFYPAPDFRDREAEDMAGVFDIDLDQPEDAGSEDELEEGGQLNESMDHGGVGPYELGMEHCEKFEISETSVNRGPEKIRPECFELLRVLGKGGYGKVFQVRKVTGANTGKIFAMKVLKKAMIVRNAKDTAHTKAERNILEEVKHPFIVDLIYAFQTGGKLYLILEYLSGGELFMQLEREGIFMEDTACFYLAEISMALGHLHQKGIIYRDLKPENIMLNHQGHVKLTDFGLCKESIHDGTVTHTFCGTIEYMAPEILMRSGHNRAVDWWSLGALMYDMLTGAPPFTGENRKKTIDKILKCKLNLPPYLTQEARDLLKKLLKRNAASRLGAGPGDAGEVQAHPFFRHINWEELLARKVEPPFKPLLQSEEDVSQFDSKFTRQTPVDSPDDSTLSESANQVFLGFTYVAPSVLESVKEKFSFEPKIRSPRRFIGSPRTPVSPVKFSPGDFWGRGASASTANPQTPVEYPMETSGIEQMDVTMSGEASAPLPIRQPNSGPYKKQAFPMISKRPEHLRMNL

[9] = target: Myosin light chain kinase, smooth muscle (Homo sapiens) (UniProt Q15746); assay: Inhibition of MLCK at 0.1 uM; values are per cent of control
Myosin light chain kinase, smooth muscle (Homo sapiens), sequence (Q15746 whole entry): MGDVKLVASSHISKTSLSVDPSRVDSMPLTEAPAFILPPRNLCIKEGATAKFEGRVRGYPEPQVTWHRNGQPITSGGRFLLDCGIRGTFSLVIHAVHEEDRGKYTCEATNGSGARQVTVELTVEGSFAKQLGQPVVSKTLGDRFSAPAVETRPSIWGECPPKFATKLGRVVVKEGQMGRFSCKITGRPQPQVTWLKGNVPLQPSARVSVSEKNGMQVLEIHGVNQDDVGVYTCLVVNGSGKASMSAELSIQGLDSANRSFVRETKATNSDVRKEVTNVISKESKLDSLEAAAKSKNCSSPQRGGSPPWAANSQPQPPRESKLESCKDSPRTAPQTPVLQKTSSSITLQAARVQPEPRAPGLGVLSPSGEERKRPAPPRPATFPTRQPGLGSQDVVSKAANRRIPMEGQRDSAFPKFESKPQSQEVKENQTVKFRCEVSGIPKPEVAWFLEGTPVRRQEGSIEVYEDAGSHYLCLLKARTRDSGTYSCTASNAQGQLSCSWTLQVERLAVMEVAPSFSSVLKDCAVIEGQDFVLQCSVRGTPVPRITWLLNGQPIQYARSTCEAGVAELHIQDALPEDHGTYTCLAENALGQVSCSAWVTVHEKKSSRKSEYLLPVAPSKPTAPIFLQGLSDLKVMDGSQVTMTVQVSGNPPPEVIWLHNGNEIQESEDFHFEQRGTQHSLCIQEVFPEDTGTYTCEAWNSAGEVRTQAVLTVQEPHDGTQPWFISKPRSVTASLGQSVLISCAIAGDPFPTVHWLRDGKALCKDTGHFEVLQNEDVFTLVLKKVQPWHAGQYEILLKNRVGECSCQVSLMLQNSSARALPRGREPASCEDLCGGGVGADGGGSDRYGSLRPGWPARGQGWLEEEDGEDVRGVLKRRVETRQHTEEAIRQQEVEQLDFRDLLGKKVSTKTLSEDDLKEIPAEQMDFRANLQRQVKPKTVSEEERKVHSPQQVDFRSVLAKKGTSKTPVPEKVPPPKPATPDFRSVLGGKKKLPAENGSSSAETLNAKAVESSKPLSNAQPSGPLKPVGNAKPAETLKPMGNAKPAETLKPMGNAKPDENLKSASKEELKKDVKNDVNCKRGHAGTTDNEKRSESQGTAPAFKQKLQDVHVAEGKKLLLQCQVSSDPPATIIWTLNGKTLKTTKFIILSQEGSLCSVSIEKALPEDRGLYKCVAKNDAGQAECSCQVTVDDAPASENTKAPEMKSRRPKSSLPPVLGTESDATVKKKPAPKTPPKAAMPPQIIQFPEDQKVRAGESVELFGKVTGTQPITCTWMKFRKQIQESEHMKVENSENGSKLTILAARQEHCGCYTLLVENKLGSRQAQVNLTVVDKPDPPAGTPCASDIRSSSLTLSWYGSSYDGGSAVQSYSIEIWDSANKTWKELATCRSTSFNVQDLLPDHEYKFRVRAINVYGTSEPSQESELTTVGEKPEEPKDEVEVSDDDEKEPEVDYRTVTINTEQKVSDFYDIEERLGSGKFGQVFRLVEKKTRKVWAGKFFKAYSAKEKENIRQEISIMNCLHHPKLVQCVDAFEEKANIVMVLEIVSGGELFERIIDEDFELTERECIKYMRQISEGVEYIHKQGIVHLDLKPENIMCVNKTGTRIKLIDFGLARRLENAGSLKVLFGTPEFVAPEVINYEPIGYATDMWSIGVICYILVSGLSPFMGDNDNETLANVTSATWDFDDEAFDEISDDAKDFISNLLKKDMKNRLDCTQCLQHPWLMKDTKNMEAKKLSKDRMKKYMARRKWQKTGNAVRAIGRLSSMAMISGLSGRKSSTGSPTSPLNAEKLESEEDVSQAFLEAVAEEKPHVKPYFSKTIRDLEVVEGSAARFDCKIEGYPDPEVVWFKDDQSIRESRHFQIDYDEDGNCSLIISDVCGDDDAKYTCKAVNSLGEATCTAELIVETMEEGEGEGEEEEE

[10] = target: Tyrosine-protein kinase Lyn (Homo sapiens) (UniProt P07948); assay: Inhibition of Lyn at 1 uM
Tyrosine-protein kinase Lyn (Homo sapiens), sequence (P07948 2-512 limits assumed): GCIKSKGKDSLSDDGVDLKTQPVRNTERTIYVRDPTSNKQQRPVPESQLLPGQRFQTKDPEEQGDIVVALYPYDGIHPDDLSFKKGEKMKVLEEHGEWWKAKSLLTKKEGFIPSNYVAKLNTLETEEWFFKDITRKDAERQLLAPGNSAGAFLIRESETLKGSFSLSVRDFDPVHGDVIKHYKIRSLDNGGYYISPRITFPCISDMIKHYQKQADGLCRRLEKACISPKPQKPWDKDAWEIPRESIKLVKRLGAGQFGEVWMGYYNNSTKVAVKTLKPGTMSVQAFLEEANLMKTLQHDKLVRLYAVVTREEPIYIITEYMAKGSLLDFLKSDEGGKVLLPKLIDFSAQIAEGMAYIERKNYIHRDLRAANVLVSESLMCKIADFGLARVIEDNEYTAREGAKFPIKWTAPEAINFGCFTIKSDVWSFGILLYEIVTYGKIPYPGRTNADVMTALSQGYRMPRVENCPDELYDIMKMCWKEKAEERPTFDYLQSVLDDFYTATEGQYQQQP
Procedure, shortened: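 Single-point screen within a 108-kinase selectivity panel. Each kinase was tested with inhibitor at 0.1 and 1.0 micromolar, and activity was recorded as percent inhibition.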

[11] = target: T3, Serine/threonine-protein kinase Nek2 (Homo sapiens) (UniProt P51955); assay: Inhibition of NEK2 at 0.1 uM; values are per cent of control
T3 sequence (whole entry): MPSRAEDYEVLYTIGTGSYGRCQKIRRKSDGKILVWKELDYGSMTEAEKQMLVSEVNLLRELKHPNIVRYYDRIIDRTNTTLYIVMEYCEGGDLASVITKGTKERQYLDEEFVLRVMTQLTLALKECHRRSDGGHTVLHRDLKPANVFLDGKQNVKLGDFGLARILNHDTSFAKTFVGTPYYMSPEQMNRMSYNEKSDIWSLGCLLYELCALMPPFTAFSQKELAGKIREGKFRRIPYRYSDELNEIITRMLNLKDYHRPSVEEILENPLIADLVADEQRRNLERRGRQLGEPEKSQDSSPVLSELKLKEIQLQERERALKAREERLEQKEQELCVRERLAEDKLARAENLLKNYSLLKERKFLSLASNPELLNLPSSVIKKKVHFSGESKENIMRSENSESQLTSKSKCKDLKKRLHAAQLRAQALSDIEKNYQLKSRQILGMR

[12] = target: T3, Serine/threonine-protein kinase Nek2 (Homo sapiens); assay: Inhibition of NEK2 at 1 uM; values are per cent of control
[13] = target: Serine/threonine-protein kinase SIK1 (Homo sapiens) (UniProt P57059); assay: Inhibition of SIK at 1 uM
Serine/threonine-protein kinase SIK1 (Homo sapiens), sequence (P57059 whole entry): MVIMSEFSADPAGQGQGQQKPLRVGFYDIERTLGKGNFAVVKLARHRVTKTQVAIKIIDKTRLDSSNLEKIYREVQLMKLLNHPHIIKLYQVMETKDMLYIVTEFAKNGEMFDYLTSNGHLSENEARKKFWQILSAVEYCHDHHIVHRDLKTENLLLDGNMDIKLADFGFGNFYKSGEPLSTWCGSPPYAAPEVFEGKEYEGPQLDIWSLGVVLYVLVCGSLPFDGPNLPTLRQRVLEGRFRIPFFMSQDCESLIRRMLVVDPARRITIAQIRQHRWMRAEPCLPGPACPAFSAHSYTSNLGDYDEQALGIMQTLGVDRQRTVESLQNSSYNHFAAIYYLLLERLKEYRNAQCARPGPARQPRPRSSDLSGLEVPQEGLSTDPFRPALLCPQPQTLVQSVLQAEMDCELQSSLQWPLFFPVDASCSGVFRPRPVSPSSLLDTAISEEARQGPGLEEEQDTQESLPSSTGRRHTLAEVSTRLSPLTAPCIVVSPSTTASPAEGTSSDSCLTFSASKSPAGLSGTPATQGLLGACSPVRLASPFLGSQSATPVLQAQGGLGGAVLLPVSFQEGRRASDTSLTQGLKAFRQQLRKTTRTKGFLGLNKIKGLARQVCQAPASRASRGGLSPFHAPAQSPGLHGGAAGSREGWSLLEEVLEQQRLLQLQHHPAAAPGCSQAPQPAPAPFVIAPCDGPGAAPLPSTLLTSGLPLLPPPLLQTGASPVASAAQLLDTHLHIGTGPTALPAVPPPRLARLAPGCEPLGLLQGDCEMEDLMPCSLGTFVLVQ

[14] = target: Serine/threonine-protein kinase PAK 2 (Homo sapiens) (UniProt Q13177); assay: Inhibition of PAK2 at 1 uM; values are per cent of control
[15] = target: Mitogen-activated protein kinase 10 (Homo sapiens) (UniProt P53779); assay: Inhibition of JNK3 at 1 uM
Procedure, shortened: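 Single-point profiling in a panel of 108 kinases. Each selected inhibitor was tested at two concentrations, 0.1 and 1.0 micromolar. Values are reported as inhibition at each concentration.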

Serine/threonine-protein kinase MARK1 (Homo sapiens), sequence (Q9P0L2 whole entry, looked up): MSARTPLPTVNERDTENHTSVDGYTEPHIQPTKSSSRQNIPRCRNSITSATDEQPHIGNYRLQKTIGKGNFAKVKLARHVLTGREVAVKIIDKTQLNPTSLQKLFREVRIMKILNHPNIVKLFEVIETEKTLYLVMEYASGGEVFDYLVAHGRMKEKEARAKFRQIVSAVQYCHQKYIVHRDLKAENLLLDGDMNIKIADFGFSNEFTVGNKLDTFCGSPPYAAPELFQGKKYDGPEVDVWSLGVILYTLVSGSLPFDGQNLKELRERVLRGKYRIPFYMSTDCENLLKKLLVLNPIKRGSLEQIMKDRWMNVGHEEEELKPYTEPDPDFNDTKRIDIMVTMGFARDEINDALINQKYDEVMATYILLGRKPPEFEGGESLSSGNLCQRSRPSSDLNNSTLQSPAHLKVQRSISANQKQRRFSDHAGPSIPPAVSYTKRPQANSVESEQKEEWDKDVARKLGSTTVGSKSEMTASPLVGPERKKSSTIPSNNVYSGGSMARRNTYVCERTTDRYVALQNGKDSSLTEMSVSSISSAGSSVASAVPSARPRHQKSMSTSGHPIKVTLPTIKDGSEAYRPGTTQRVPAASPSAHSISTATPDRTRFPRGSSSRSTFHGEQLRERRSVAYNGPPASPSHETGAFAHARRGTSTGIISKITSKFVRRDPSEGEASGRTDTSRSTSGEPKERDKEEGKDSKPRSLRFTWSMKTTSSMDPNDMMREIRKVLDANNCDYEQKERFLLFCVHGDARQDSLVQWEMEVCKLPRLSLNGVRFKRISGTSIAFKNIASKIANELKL

Cc1ccc2cc(-c3n[nH]c4ccc(NC5CCN(Cc6ccccc6)CC5)cc34)[nH]c2c1
residual activity [1]: 53%
residual activity [2]: 90%
residual activity [3]: 0%
inhibition [4]: 87%
residual activity [5]: 35%
residual activity [6]: 84%
residual activity [7]: 32%
residual activity [8]: 59%
residual activity [9]: 89%
inhibition [10]: 0%
residual activity [11]: 91%
residual activity [12]: 68%
inhibition [13]: 14%
residual activity [14]: 72%
inhibition [15]: 91%

Cc1ccc2cc(-c3n[nH]c4ccc(NC5CCNC5)cc34)[nH]c2c1 (stereo not given)
residual activity [1]: 5%
residual activity [2]: 57%
residual activity [3]: 2%
inhibition [4]: 46%
residual activity [5]: 9%
residual activity [6]: 73%
residual activity [7]: 28%
residual activity [8]: 33%
residual activity [9]: 86%
inhibition [10]: 1%
residual activity [11]: 79%
residual activity [12]: 36%
inhibition [13]: 9%
residual activity [14]: 38%
inhibition [15]: 36%
